According to ChEMBL document CHEMBL3393040, “An Orally Available BACE1 Inhibitor That Affords Robust CNS Aβ Reduction without Cardiovascular Liabilities” (ACS Med Chem Lett, 2015):
Active and inactive are the calls of the source. The rule behind the calls is not given here.

Key:
Beta-secretase 1 [1] = target: T1, Beta-secretase 1 (Homo sapiens, UniProt P56817); assay: Inhibition of BACE1 in HEK293 cells stably expressing APPSW assessed as reduction in Abeta40 level incubated overnight at 0.0005 to 10 uM by ELISA method; assay type: cell-based
T1 sequence (P56817 whole entry): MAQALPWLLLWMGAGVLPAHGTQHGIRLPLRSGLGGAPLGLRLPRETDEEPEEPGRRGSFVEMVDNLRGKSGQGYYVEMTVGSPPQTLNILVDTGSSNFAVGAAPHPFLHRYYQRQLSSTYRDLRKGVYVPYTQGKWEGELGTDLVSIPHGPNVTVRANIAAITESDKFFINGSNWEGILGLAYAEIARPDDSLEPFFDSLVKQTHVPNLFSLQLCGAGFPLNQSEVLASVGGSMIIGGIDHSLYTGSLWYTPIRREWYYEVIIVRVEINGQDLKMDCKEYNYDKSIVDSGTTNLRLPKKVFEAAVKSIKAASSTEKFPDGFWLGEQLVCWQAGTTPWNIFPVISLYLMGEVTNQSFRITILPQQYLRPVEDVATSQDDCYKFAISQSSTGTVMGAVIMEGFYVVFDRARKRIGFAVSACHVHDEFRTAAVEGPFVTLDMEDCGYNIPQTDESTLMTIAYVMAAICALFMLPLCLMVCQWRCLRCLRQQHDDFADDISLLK

Beta-secretase 1 [2] = target: T1, Beta-secretase 1; assay: Inhibition of human recombinant BACE1 pre-incubated with enzyme for 60 mins before fluorescent substrate addition FRET method
Rattus norvegicus [3] = assay: Reduction in Abeta40 level in Sprague-Dawley rat CSF at 10 mg/kg, po administered as single dose by immunoassay; assay type: functional
How it was run: (§1)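 Male Sprague–Dawley rats received a single oral dose. Aβ40 was measured in CSF and brain 4 h later and reported as % reduction. EC50 is expressed as unbound plasma concentration.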

Rattus norvegicus [4] = assay: Reduction in Abeta40 level in Sprague-Dawley rat CSF at 3 mg/kg, po administered as single dose by immunoassay; assay type: functional; how it was run: as §1
Rhesus monkey = assay: Reduction in Abeta40 level in rhesus monkey CSF at 5 mg/kg, po administered as single dose by ELISA method; assay type: functional, organism-based; set-up: dose 5 mg/kg; conditions: Macaca mulatta
How it was run: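 Rhesus monkey time-course PD study after a 5 mg/kg oral dose, with CSF Aβ40 followed over time. An indirect response PK–PD model generated the in vivo unbound plasma IC50.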

Rattus norvegicus [5] = assay: Reduction in Abeta40 level in Sprague-Dawley rat CSF at 3 mg/kg, po administered as single dose after 4 hrs by immunoassay; assay type: functional, organism-based; set-up: dose 3 mg/kg; how it was run: as §1

Structure (SMILES) | IC50 (Beta-secretase 1 [1]) | IC50 (Beta-secretase 1 [2]) | other results
NC1=N[C@@]2(CO1)c1cc(-c3cccnc3F)ccc1Oc1c2cc(N2CCC(F)(F)C2)nc1F | 4 nM |  | 
NC1=N[C@@]2(CO1)c1cc(-c3cccnc3F)ccc1Oc1c2cc(-c2ccccc2)nc1F | 8 nM | 0.7 nM | inhibition in vivo at 10 mg/kg (Rattus norvegicus [3]): 75%
NC1=N[C@@]2(CO1)c1cc(-c3cccnc3F)ccc1Oc1c2cc(N2CCC(F)(F)CC2)nc1F | 6 nM |  | 
Cc1cc(-c2cc3c(c(F)n2)Oc2ccc(-c4cccnc4F)cc2[C@@]32COC(N)=N2)ccn1 | 12 nM |  | 
NC1=N[C@@]2(CO1)c1cc(-c3cccnc3F)ccc1Oc1c2cc(-c2ccncc2)nc1F |  |  | inhibition in vivo at 3 mg/kg (Rattus norvegicus [4]): 36%
NC1=N[C@@]2(CO1)c1cc(-c3cccnc3F)ccc1Oc1c2cc(C2=CCOCC2)nc1F | 4 nM | 0.3 nM | 
NC1=N[C@@]2(CO1)c1cc(-c3cccnc3F)ccc1Oc1c2cc(-c2ccnc(F)c2)nc1F | 6.5 nM | 0.4 nM | inhibition in vivo at 3 mg/kg (Rattus norvegicus [4]): 58%
NC1=N[C@@]2(CO1)c1cc(-c3ncccc3F)ccc1Oc1c2cc(C2=CCCOC2)nc1F | 4 nM | 0.3 nM | inhibition (Rhesus monkey): Active; inhibition (Rattus norvegicus [5]): Active
NC1=N[C@@]2(CO1)c1cc(-c3cccnc3F)ccc1Oc1c2cc(N2CC[C@@H](F)C2)nc1F | 3 nM | 0.2 nM | 
Cc1cc(-c2cc3c(c(F)n2)Oc2ccc(-c4cccnc4F)cc2[C@@]32COC(N)=N2)on1 | 23 nM | 0.3 nM | 
NC1=N[C@@]2(CO1)c1cc(-c3cccnc3F)ccc1Oc1c2cc(C2=CCCCO2)nc1F | 4.8 nM |  | 
NC1=N[C@@]2(CO1)c1cc(-c3cccnc3F)ccc1Oc1c2cc(N2CCOCC2)nc1F | 5 nM |  | inhibition in vivo at 3 mg/kg (Rattus norvegicus [4]): 69%
